Tests used:
[1] = biological target: T1, Muscarinic acetylcholine receptor M1 (Homo sapiens) (UniProt P11229); experiment: Allosteric modulation of human muscarinic M1 receptor expressed in CHO cells assessed as effect on acetylcholine-induced calcium mobilization by FLIPR assay; assay type: functional, cell-based
T1 sequence (whole entry): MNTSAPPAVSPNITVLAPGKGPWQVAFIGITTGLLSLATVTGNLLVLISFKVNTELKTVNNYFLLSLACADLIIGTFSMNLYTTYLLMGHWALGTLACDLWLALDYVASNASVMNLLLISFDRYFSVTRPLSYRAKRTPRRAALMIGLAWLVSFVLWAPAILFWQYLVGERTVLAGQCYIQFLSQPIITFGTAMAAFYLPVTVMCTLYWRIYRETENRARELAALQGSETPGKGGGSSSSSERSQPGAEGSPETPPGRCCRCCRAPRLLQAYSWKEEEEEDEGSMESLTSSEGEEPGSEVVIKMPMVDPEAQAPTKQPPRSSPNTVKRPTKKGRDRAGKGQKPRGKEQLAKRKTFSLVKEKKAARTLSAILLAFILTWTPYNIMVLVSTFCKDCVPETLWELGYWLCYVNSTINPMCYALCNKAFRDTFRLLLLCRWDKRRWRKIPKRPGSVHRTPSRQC
Outline: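 Human M1-expressing CHO cells; test compound added with an EC20 concentration of acetylcholine; calcium mobilization read on FLIPR384. Inflection point (IP) derived; percent max is the maximum potentiated EC20 response. Values are the mean of at least two experiments; interassay variability ±30% for IP unless otherwise noted.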

[2] = biological target: T1, Muscarinic acetylcholine receptor M1 (Homo sapiens); experiment: Allosteric modulation of human muscarinic M1 receptor expressed in CHO cells assessed as effect on acetylcholine-induced calcium mobilization by FLIPR assay relative to 1-Biphenyl-4-ylmethyl-4-oxo-1,4-dihydro-quinoline-3-carboxylic acid; assay type: functional, cell-based
[3] = Ratio of drug level in brain to plasma Sprague-Dawley rat at 10 mg/kg, po after 2 hrs
[4] = Plasma concentration in Sprague-Dawley rat at 10 mg/kg, po after 2 hrs
[5] = biological target: T1, Muscarinic acetylcholine receptor M1 (Homo sapiens); experiment: Potentiation of human muscarinic M1 receptor expressed in CHO cells assessed as effect on acetylcholine-induced calcium mobilization by FLIPR assay at 30 uM
[6] = Drug level Sprague-Dawley rat brain at 10 mg/kg, po after 2 hrs
[7] = Drug level Sprague-Dawley rat cerebrospinal fluid at 10 mg/kg, po after 2 hrs

IP [1] [nM]	Structure (SMILES)	also measured
150	O=C(O)c1cn(Cc2ccc(-c3cccs3)cn2)c2c(F)cccc2c1=O	–
110	CN(C)c1cccc(-c2ccc(Cn3cc(C(=O)O)c(=O)c4cccc(F)c43)nc2)c1	–
4000	O=C(O)c1cn(Cc2cnc(-c3ccccc3)nc2)c2c(F)cccc2c1=O	Emax [2]: 88%
190	O=C(O)c1cn(Cc2ccc(-c3ccc(F)cc3)nc2)c2c(F)cccc2c1=O	–
169	O=C(O)c1cn(Cc2ccc(-c3ccnc(Cl)c3)cn2)c2c(F)cccc2c1=O	–
1300	O=C(O)c1cn(Cc2cnc(-c3ccccc3)cn2)c2c(F)cccc2c1=O	Emax [2]: 85%
21	Nc1cccc(-c2ccc(Cn3cc(C(=O)O)c(=O)c4cccc(F)c43)cn2)c1	–
100	O=C(O)c1cn(Cc2ccc(-c3ccc(F)nc3)cn2)c2c(F)cccc2c1=O	Kp at 2 h [3]: 0.05; concentration at 2 h [4]: 12800 nM; fold change (FC) [5]: 81; concentration at 2 h [6]: 311 nM; concentration at 2 h [7]: 97 nM
82	CN(C)c1ccc(-c2ccc(Cn3cc(C(=O)O)c(=O)c4cccc(F)c43)nc2)cn1	–
169	O=C(O)c1cn(Cc2ccc(-c3ccc(Cl)nc3)nc2)c2c(F)cccc2c1=O	–
28	CS(=O)(=O)c1cccc(-c2ccc(Cn3cc(C(=O)O)c(=O)c4cccc(F)c43)cn2)c1	Kp at 2 h [3]: 0.4; concentration at 2 h [4]: 382 nM; concentration at 2 h [6]: 154 nM
660	COc1ccc(Cn2cc(C(=O)O)c(=O)c3ccccc32)cc1	–
57	O=C(O)c1cn(Cc2ccc(-c3ccc4[nH]ccc4c3)cn2)c2c(F)cccc2c1=O	–
130	CN(C)c1cccc(-c2ccc(Cn3cc(C(=O)O)c(=O)c4cccc(F)c43)cn2)c1	–
153	O=C(O)c1cn(Cc2ccc(-c3ccccc3)cn2)c2c(F)cccc2c1=O	fold change (FC) [5]: 37; Emax [2]: 80%
114	Cn1cc(-c2ccc(Cn3cc(C(=O)O)c(=O)c4c(F)ccc(F)c43)nc2)cn1	–
390	O=C(O)c1cn(Cc2ccc(-c3ccccc3)nn2)c2c(F)cccc2c1=O	Emax [2]: 97%
778	O=C(O)c1cn(Cc2ccc(-c3cccnc3)nn2)c2c(F)cccc2c1=O	–

IP [1] [nM]	Structure (SMILES)	also measured
97	CS(=O)(=O)c1cccc(-c2ccc(Cn3cc(C(=O)O)c(=O)c4cccc(F)c43)nc2)c1	–
67	O=C(O)c1cn(Cc2ccc(-c3ccc(F)cc3)cn2)c2c(F)cccc2c1=O	–
78	CC(=O)Nc1ccc(-c2ccc(Cn3cc(C(=O)O)c(=O)c4cccc(F)c43)nc2)cc1	–
160	Cn1cc(-c2ccc(Cn3cc(C(=O)O)c(=O)c4cccc(F)c43)nc2)cn1	Kp at 2 h [3]: 0.03; concentration at 2 h [4]: 33300 nM; fold change (FC) [5]: 37; concentration at 2 h [6]: 430 nM; concentration at 2 h [7]: 40 nM
1540	CS(=O)(=O)c1cccc(-c2ccc(Cn3cc(C(=O)O)c(=O)c4cccc(F)c43)nn2)c1	–
200	Nc1ccc(-c2ccc(Cn3cc(C(=O)O)c(=O)c4cccc(F)c43)nc2)cn1	–
8660	O=C(O)c1cn(Cc2ccc(-c3ccc4[nH]ccc4c3)nn2)c2c(F)cccc2c1=O	–
21	Nc1cccc(-c2ccc(Cn3cc(C(=O)O)c(=O)c4cccc(F)c43)nc2)c1	fold change (FC) [5]: 45
370	O=C(O)c1cn(Cc2ccc(-c3cccnc3)cn2)c2c(F)cccc2c1=O	Kp at 2 h [3]: 0.05; concentration at 2 h [4]: 2790 nM; concentration at 2 h [6]: 154 nM; concentration at 2 h [7]: 25 nM
2320	O=C(O)c1cn(Cc2ncc(-c3ccccc3)cn2)c2c(F)cccc2c1=O	Emax [2]: 90%
65	O=C(O)c1cn(Cc2ccc(-c3ccc4[nH]ccc4c3)nc2)c2c(F)cccc2c1=O	–
202	O=C(O)c1cn(Cc2ccc(-c3ccc(F)nc3)nc2)c2c(F)cccc2c1=O	–
466	O=C(O)c1cn(Cc2ccc(-c3ccc(F)cc3)nn2)c2c(F)cccc2c1=O	–
260	CS(=O)(=O)c1ccc(-c2ccc(Cn3cc(C(=O)O)c(=O)c4cccc(F)c43)nc2)cc1	fold change (FC) [5]: 33
89	COc1cccc(-c2ccc(Cn3cc(C(=O)O)c(=O)c4cccc(F)c43)nc2)c1	–
680	O=C(O)c1cn(Cc2ccc(-c3cncc(F)c3)cn2)c2c(F)cccc2c1=O	–
97	CS(=O)(=O)c1ccccc1-c1ccc(Cn2cc(C(=O)O)c(=O)c3cccc(F)c32)nc1	–
604	O=C(O)c1cn(Cc2ccc(-c3ccccc3)nc2)c2c(F)cccc2c1=O	Emax [2]: 97%

Reference: ChEMBL document CHEMBL1153183, “Pyridine containing M(1) positive allosteric modulators with reduced plasma protein binding” (Bioorg Med Chem Lett, 2010)
